The values that follow come from ChEMBL document CHEMBL4257584, “Sterol 14α-Demethylase Structure-Based Optimization of Drug Candidates for Human Infections with the Protozoan Trypanosomatidae” (J Med Chem, 2018).

Each structure is given as a SMILES string. Active and inactive are the calls of the source. The calls are words filed in the database; no cut-off is given here.

The test system of series [1] is Mus musculus. Briefly: Toxicity in Swiss Webster mouse assessed as effect on liver weight at 200 mg/kg, po administered as single dose measured after 48 hrs. Particulars: in vivo. The format is organism-based. In a few lines:
(§1)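 Swiss Webster mice (21–23 g, n=3) get a single oral 200 mg/kg dose, given as in the PK study. They are inspected for toxic and sub-toxic signs per OECD guidelines (behaviour, motility, neurological state, skin, fur), and body weight is tracked 0–48 h. At 48 h, mice are euthanized and organ weights are normalized to body weight. Blood is taken for haematology and plasma biochemistry.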

In series [2] the test system is Mus musculus. Briefly: Toxicity in Swiss Webster mouse assessed as effect on biochemical plasma parameters at 200 mg/kg, po administered as single dose measured after 48 hrs. The series is classed as organism-based. Particulars: in vivo. In a few lines:
as §1

Series [3] deals with Mus musculus. The series can be described thus: Toxicity in Swiss Webster mouse assessed as effect on fur profile at 200 mg/kg, po administered as single dose measured after 48 hrs. The format is organism-based. Conditions: in vivo. The method in brief:
as §1

Series [4] can be described thus: Drug uptake in BALB/c mouse liver at 25 mg/kg, po via gavage measured after 4 hrs post dose by […]. The series is classed as ADME, organism-based. Particulars: read-out: Drug uptake. The method in brief:
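BALB/c mice get a single oral gavage dose of 25 mg/kg; tissues are collected 4 h post-dose. About 100 mg tissue is diluted 5-fold in PBS and homogenized. Homogenate is extracted as for plasma (ketoconazole internal standard, acetonitrile extraction) and quantified by HPLC-UV at 291 nm, 0.1 μM detection limit, n=2.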

In series [5] the target is Putative lanosterol 14-alpha-demethylase (Leishmania infantum, UniProt A2TEF2). The series can be described thus: Binding affinity to Leishmania infantum CYP51 expressed in Escherichia coli. In a few lines: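 Purified E. coli-expressed L. infantum CYP51 at 0.5 μM is titrated with ligand at 0.1–1 μM in 5 cm path cuvettes. Difference-spectrum absorbance change Δ(A430−A411) is plotted against ligand concentration. Apparent Kd comes from a Morrison (quadratic) tight-binding fit by nonlinear regression.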
Sequence of Putative lanosterol 14-alpha-demethylase (A2TEF2 whole entry): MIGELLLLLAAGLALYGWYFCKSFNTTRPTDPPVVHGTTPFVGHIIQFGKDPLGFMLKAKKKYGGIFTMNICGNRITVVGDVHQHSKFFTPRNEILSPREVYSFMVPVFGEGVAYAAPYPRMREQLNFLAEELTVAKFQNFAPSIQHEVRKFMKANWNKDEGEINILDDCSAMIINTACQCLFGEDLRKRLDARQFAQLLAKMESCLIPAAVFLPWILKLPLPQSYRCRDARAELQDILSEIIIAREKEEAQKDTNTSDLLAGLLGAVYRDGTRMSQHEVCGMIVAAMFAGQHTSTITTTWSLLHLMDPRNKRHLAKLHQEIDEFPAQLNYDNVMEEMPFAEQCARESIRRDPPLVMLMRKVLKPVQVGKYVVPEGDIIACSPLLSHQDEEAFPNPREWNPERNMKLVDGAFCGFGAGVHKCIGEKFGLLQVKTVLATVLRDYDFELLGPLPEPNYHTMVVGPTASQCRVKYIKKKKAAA

For series [6], the system named is Mus musculus. Briefly: Toxicity in Swiss Webster mouse assessed as effect on lung weight at 200 mg/kg, po administered as single dose measured after 48 hrs. The series is classed as organism-based. Conditions: in vivo. In a few lines:
as §1

A short description of series [7]: Maximum plasma concentration in BALB/c mouse at 25 mg/kg, po via gavage by […]. The series is classed as ADME, organism-based. Also noted: dose 25 mg/kg, route oral. The method in brief: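 Single oral gavage dose of 25 mg/kg in BALB/c mice; blood sampled at 1, 2, 4, 6, 10, 16, 24 h. Plasma is diluted in PBS with ketoconazole internal standard, extracted with 80% acetonitrile, dried and redissolved. Analysed by reversed-phase HPLC with UV at 291/250 nm, 0.1 μM detection limit. Lifetime is time until undetectable.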

For series [8], the target named is Lanosterol 14-alpha-demethylase (Trypanosoma brucei brucei (strain 927/4 GUTat10.1)) (UniProt Q385E8). Briefly: Inhibition of Trypanosoma brucei […] CYP51 expressed in Escherichia coli using [3-3H]-obtusifoliol as substrate after 60 mins by LC-MS analysis. In a few lines:
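Reconstituted reaction: 1 μM purified CYP51, 2 μM T. brucei NADPH-P450 reductase, 100 μM dilauroylphosphatidylcholine, isocitrate dehydrogenase/isocitrate regeneration, 50 mM K phosphate pH 7.2, 10% glycerol. [3-3H]sterol substrate at 50 μM final (eburicol for T. cruzi; obtusifoliol for T. brucei and L. infantum) with inhibitor at 1.1 μM final. Preincubate 60 s at 37 °C, start with 100 μM NADPH, run 60 min, EtOAc extraction. Gives % inhibition of 14α-demethylation, triplicate, mean ± SD.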

Series [9] can be described thus: Hepatic clearance in human liver microsomes at 1 uM preincubated for 5 mins followed by NADPH addition and measured after 45 mins by LC/MS/MS analysis. The format is ADME, microsome.
Series [10] is described as follows: Half life in CD1 mouse liver microsomes at 1 uM preincubated for 5 mins followed by NADPH addition and measured by LC/MS/MS analysis. The format is ADME, microsome. Particulars: mouse, microsomes, 1 µM. In general terms: Microsomes from liver hold many membrane-bound enzymes, among them those of drug oxidation.

Sequence of Lanosterol 14-alpha-demethylase (Trypanosoma brucei brucei (strain 927/4 GUTat10.1)) (Q385E8 1-481): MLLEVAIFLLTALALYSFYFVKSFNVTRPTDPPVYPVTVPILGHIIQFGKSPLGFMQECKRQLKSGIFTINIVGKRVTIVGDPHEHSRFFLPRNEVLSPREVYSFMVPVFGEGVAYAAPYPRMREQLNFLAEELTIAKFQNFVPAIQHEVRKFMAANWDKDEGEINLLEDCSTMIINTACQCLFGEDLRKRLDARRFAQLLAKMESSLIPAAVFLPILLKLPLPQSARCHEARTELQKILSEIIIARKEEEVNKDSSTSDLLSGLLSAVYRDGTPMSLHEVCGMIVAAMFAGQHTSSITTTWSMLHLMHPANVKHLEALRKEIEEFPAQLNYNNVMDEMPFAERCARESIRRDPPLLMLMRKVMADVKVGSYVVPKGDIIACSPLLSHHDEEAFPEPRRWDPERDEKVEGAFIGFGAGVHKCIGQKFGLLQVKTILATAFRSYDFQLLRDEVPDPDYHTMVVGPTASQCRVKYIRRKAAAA

The Kd is the free concentration of one partner at which half of the binding sites on the other are occupied at equilibrium, for simple one-to-one binding. Broadly, the Cmax is the peak of the concentration-time curve. For `O=C(N[C@@H](Cn1ccnc1)c1c(F)cc(-c2ccc(F)cc2)cc1F)c1ccc(-c2nnc(-c3ccccc3)o2)cc1`, the Activity result in [1], in series [2], in series [3] and in [6] was “Non-Toxic” each time. Moreover, the concentration at 4 h in series [4] worked out at 120 µM. In [5], the dissociation constant (Kd) is 24 nM. The Cmax in [7] stood at 25 µM. Further, in [8], the inhibition result was “Active”. Moreover, in series [9], the CLhep predicted at 1 µM is 10.1 mL/min/kg. In series [10], this compound displayed a t1/2 of 23 min.
